Laboratory results from ChEMBL document CHEMBL4393701, “Appendix A. dithioloquinolinethiones as new potential multitargeted antibacterial and antifungal agents: Synthesis, biological evaluation and molecular docking studies” (2019).
≈ marks a conversion by molar mass, not a printed value.

Key:
Salmonella typhimurium [1] = experiment: Antibacterial activity against Salmonella typhimurium ATCC 13311 after 24 hrs by iodonitrotetrazolium chloride dye based microdilution method; type: functional, Salmonella enterica subsp. enterica serovar Typhimurium; conditions: Salmonella enterica, ATCC 13311, 24 h
Procedure, shortened: (§1)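 Fresh overnight cultures adjusted spectrophotometrically to 1×10^5 CFU/mL, giving 1.0×10^4 CFU per well in tryptic soy broth. Compounds were dissolved in 5% DMSO and tested at 0.001-1.0 mg/ml by serial dilution; 5% DMSO was the negative control. After 24 h at 37 °C, 0.2 mg/mL INT solution was added for 30 min at 37 °C and OD read at 655 nm. MIC is the lowest concentration giving significant growth inhibition versus the positive control. Duplicates, repeated three times.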

Micrococcus flavus [2] = experiment: Bactericidal activity against Micrococcus flavus ATCC 10240 incubated for 24 hrs followed by re-plating on tryptic soy broth; type: functional; conditions: ATCC 10240, 24 h
Procedure, shortened: (§2)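 Bacteria were grown in tryptic soy broth, 1.0×10^4 CFU per well, with compounds in 5% DMSO at 0.001-1.0 mg/ml for 24 h at 37 °C. Then 10 µL was subcultured into fresh TSB. MBC is the lowest concentration showing no growth after subculture, taken as 99.5% kill of the original inoculum. Duplicates, repeated three times.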

Penicillium ochrochloron [3] = experiment: Fungicidal activity against Penicillium ochrochloron ATCC 9112 incubated for 72 hrs followed by sub-culturing on broth malt medium and measured after 72 hrs; type: functional; conditions: ATCC 9112, 72 h
Procedure, shortened: (§3)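 After 72 h exposure in malt broth, 2 µL from test wells was subcultured into wells holding 100 µL broth and incubated a further 72 h at 28 °C. MFC is the lowest concentration with no visible growth, taken as 99.5% kill of the original inoculum. Three independent experiments in duplicate.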

Penicillium cyclopium [4] = experiment: Antifungal activity against Penicillium verrucosum var. cyclopium food isolate after 72 hrs by microdilution technique; type: functional
Procedure, shortened: (§4)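 Spores were washed off malt agar with 0.85% saline containing 0.1% Tween 80 and adjusted to about 1.0×10^5 per well. Compounds in 5% DMSO were serially diluted (0.001-1.0 mg/ml) in malt broth with inoculum. Plates were shaken at 160 rpm for 72 h at 28 °C. MIC is the lowest concentration without visible growth under a binocular microscope. Three independent experiments in duplicate.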

Aspergillus fumigatus [5] = experiment: Fungicidal activity against Aspergillus fumigatus ATCC 1022 incubated for 72 hrs followed by sub-culturing on broth malt medium and measured after 72 hrs; type: functional; conditions: ATCC 1022, 72 h; procedure, shortened: as §3
Aspergillus ochraceus [6] = experiment: Antifungal activity against Aspergillus ochraceus ATCC 12066 after 72 hrs by microdilution technique; type: functional; conditions: ATCC 12066, 72 h; procedure, shortened: as §4
Aspergillus versicolor [7] = experiment: Antifungal activity against Aspergillus versicolor ATCC 11730 after 72 hrs by microdilution method; type: functional; conditions: ATCC 11730, 72 h; procedure, shortened: as §4
Penicillium cyclopium [8] = experiment: Fungicidal activity against Penicillium verrucosum var. cyclopium food isolate incubated for 72 hrs followed by sub-culturing on broth malt medium and measured after 72 hrs; type: functional; procedure, shortened: as §3
Aspergillus niger [9] = experiment: Antifungal activity against Aspergillus niger ATCC 6275 after 72 hrs by microdilution technique; type: functional; conditions: ATCC 6275, 72 h; procedure, shortened: as §4
Aspergillus niger [10] = experiment: Fungicidal activity against Aspergillus niger ATCC 6275 incubated for 72 hrs followed by sub-culturing on broth malt medium and measured after 72 hrs; type: functional; conditions: ATCC 6275, 72 h; procedure, shortened: as §3
Aspergillus fumigatus [11] = experiment: Antifungal activity against Aspergillus fumigatus ATCC 1022 after 72 hrs by microdilution technique; type: functional; conditions: ATCC 1022, 72 h; procedure, shortened: as §4
Penicillium ochrochloron [12] = experiment: Antifungal activity against Penicillium ochrochloron ATCC 9112 after 72 hrs by microdilution technique; type: functional; conditions: ATCC 9112, 72 h; procedure, shortened: as §4
Trichoderma viride [13] = experiment: Antifungal activity against Trichoderma viride IAM 5061 after 72 hrs by microdilution technique; type: functional; conditions: IAM 5061, 72 h; procedure, shortened: as §4
[14] = Fungicidal activity against Penicillium funiculosum ATCC 36839 incubated for 72 hrs followed by sub-culturing on broth malt medium and measured after 72 hrs; type: functional; conditions: Talaromyces pinophilus, ATCC 36839, 72 h; procedure, shortened: as §3
Aspergillus versicolor [15] = experiment: Fungicidal activity against Aspergillus versicolor ATCC 11730 incubated for 72 hrs followed by sub-culturing on broth malt medium and measured after 72 hrs; type: functional; conditions: ATCC 11730, 72 h; procedure, shortened: as §3
Bacillus cereus [16] = experiment: Bactericidal activity against Bacillus cereus clinical isolate incubated for 24 hrs followed by re-plating on tryptic soy broth; type: functional; procedure, shortened: as §2
Listeria monocytogenes [17] = experiment: Antibacterial activity against Listeria monocytogenes NCTC 7973 after 24 hrs by iodonitrotetrazolium chloride dye based microdilution method; type: functional; conditions: NCTC 7973, 24 h; procedure, shortened: as §1
Enterobacter cloacae [18] = experiment: Bactericidal activity against Enterobacter cloacae incubated for 24 hrs followed by re-plating on tryptic soy broth; type: functional; procedure, shortened: as §2
Enterobacter cloacae [19] = experiment: Antibacterial activity against Enterobacter cloacae clinical isolate after 24 hrs by iodonitrotetrazolium chloride dye based microdilution method; type: functional; procedure, shortened: as §1
Salmonella typhimurium [20] = experiment: Bactericidal activity against Salmonella typhimurium ATCC 13311 incubated for 24 hrs followed by re-plating on tryptic soy broth; type: functional, Salmonella enterica subsp. enterica serovar Typhimurium; conditions: Salmonella enterica, ATCC 13311, 24 h; procedure, shortened: as §2
Pseudomonas aeruginosa [21] = experiment: Antibacterial activity against Pseudomonas aeruginosa ATCC 27853 after 24 hrs by iodonitrotetrazolium chloride dye based microdilution method; type: functional; conditions: ATCC 27853, 24 h; procedure, shortened: as §1
Bacillus cereus [22] = experiment: Antibacterial activity against Bacillus cereus clinical isolate after 24 hrs by iodonitrotetrazolium chloride dye based microdilution assay; type: functional; procedure, shortened: as §1
Escherichia coli [23] = experiment: Antibacterial activity against Escherichia coli ATCC 35210 after 24 hrs by iodonitrotetrazolium chloride dye based microdilution method; type: functional; conditions: ATCC 35210, 24 h; procedure, shortened: as §1
Pseudomonas aeruginosa [24] = experiment: Bactericidal activity against Pseudomonas aeruginosa ATCC 27853 incubated for 24 hrs followed by re-plating on tryptic soy broth; type: functional; conditions: ATCC 27853, 24 h; procedure, shortened: as §2
Escherichia coli [25] = experiment: Bactericidal activity against Escherichia coli ATCC 35210 incubated for 24 hrs followed by re-plating on tryptic soy broth; type: functional; conditions: ATCC 35210, 24 h; procedure, shortened: as §2
Micrococcus flavus [26] = experiment: Antibacterial activity against Micrococcus flavus ATCC 10240 after 24 hrs by iodonitrotetrazolium chloride dye based microdilution method; type: functional; conditions: ATCC 10240, 24 h; procedure, shortened: as §1
Trichoderma viride [27] = experiment: Fungicidal activity against Trichoderma viride IAM 5061 incubated for 72 hrs followed by sub-culturing on broth malt medium and measured after 72 hrs; type: functional; conditions: IAM 5061, 72 h; procedure, shortened: as §3
Staphylococcus aureus [28] = experiment: Bactericidal activity against Staphylococcus aureus ATCC 6538 incubated for 24 hrs followed by re-plating on tryptic soy broth; type: functional; conditions: ATCC 6538, 24 h; procedure, shortened: as §2
Staphylococcus aureus [29] = experiment: Antibacterial activity against Staphylococcus aureus ATCC 6538 after 24 hrs by iodonitrotetrazolium chloride dye based microdilution method; type: functional; conditions: ATCC 6538, 24 h; procedure, shortened: as §1
[30] = Antifungal activity against Penicillium funiculosum ATCC 36839 after 72 hrs by microdilution technique; type: functional; conditions: Talaromyces pinophilus, ATCC 36839, 72 h; procedure, shortened: as §4
Listeria monocytogenes [31] = experiment: Bactericidal activity against Listeria monocytogenes NCTC 7973 incubated for 24 hrs followed by re-plating on tryptic soy broth; type: functional; conditions: NCTC 7973, 24 h; procedure, shortened: as §2
Aspergillus ochraceus [32] = experiment: Fungicidal activity against Aspergillus ochraceus ATCC 12066 incubated for 72 hrs followed by sub-culturing on broth malt medium and measured after 72 hrs; type: functional; conditions: ATCC 12066, 72 h; procedure, shortened: as §3

Structure (SMILES)	MIC (Salmonella typhimurium [1]) [µM]	MBC (Micrococcus flavus [2]) [µM]	MFC (Penicillium ochrochloron [3]) [×10⁻² mM]	MIC (Penicillium cyclopium [4]) [×10⁻² mM]	MFC (Aspergillus fumigatus [5]) [×10⁻² mM]	MIC (Aspergillus ochraceus [6]) [×10⁻² mM]	MIC (Aspergillus versicolor [7]) [×10⁻² mM]	MFC (Penicillium cyclopium [8]) [×10⁻² mM]	MIC (Aspergillus niger [9]) [×10⁻² mM]	MFC (Aspergillus niger [10]) [×10⁻² mM]	MIC (Aspergillus fumigatus [11]) [×10⁻² mM]	MIC (Penicillium ochrochloron [12]) [×10⁻² mM]	MIC (Trichoderma viride [13]) [×10⁻² mM]	MFC [14] [×10⁻² mM]	MFC (Aspergillus versicolor [15]) [×10⁻² mM]	MBC (Bacillus cereus [16]) [µM]	MIC (Listeria monocytogenes [17]) [µM]	MBC (Enterobacter cloacae [18]) [µM]	MIC (Enterobacter cloacae [19]) [µM]	MBC (Salmonella typhimurium [20]) [µM]	also measured
Cc1ccc2c(c1)-c1c(ssc1=S)C(C)(C)N2C(=O)c1cccnc1	0.3 (≈ 0.115 µg/mL)	0.6 (≈ 0.231 µg/mL)	15.6	7.8	15.6	14.6	7.8	15.6	1.56	7.8	7.8	7.8	1.04	31.2	15.6	0.6 (≈ 0.231 µg/mL)	0.3 (≈ 0.115 µg/mL)	0.6 (≈ 0.231 µg/mL)	0.3 (≈ 0.115 µg/mL)	0.6 (≈ 0.231 µg/mL)	MIC (Pseudomonas aeruginosa [21]): 0.3 µM (≈ 0.115 µg/mL); MIC (Bacillus cereus [22]): 12.1 µM (≈ 4.65 µg/mL); MIC (Escherichia coli [23]): 12.1 µM (≈ 4.65 µg/mL); MBC (Pseudomonas aeruginosa [24]): 0.6 µM (≈ 0.231 µg/mL); MBC (Escherichia coli [25]): 0.6 µM (≈ 0.231 µg/mL); MIC (Micrococcus flavus [26]): 12.1 µM (≈ 4.65 µg/mL); MFC (Trichoderma viride [27]): 2.08 ×10⁻² mM; MBC (Staphylococcus aureus [28]): 0.6 µM (≈ 0.231 µg/mL); MIC (Staphylococcus aureus [29]): 0.3 µM (≈ 0.115 µg/mL); MIC [30]: 15.6 ×10⁻² mM; MBC (Listeria monocytogenes [31]): 0.6 µM (≈ 0.231 µg/mL); MFC (Aspergillus ochraceus [32]): 31.2 ×10⁻² mM
CC1(C)S[C@@H]2[C@H](NC(=O)[C@H](N)c3ccccc3)C(=O)N2[C@H]1C(=O)O [AMPICILLIN]	248 (≈ 86.7 µg/mL)	372 (≈ 130 µg/mL)	–	–	–	–	–	–	–	–	–	–	–	–	–	372 (≈ 130 µg/mL)	372 (≈ 130 µg/mL)	1240 (≈ 433 µg/mL)	744 (≈ 260 µg/mL)	380 (≈ 133 µg/mL)	MIC (Pseudomonas aeruginosa [21]): 372 µM (≈ 130 µg/mL); MIC (Bacillus cereus [22]): 248 µM (≈ 86.7 µg/mL); MIC (Escherichia coli [23]): 744 µM (≈ 260 µg/mL); MBC (Pseudomonas aeruginosa [24]): 492 µM (≈ 172 µg/mL); MBC (Escherichia coli [25]): 1240 µM (≈ 433 µg/mL); MIC (Micrococcus flavus [26]): 248 µM (≈ 86.7 µg/mL); MBC (Staphylococcus aureus [28]): 372 µM (≈ 130 µg/mL); MIC (Staphylococcus aureus [29]): 248 µM (≈ 86.7 µg/mL); MBC (Listeria monocytogenes [31]): 744 µM (≈ 260 µg/mL)
c1ccc(-c2ccc(C(c3ccccc3)n3ccnc3)cc2)cc1 (stereo unspecified) [BIFONAZOLE]	–	–	80	48	64	48	48	64	48	64	48	64	64	64	64	–	–	–	–	–	MFC (Trichoderma viride [27]): 80 ×10⁻² mM; MIC [30]: 48 ×10⁻² mM; MFC (Aspergillus ochraceus [32]): 80 ×10⁻² mM
CC(=O)N1CCN(c2ccc(OCC3COC(Cn4ccnc4)(c4ccc(Cl)cc4Cl)O3)cc2)CC1 (stereo unspecified) [KETOCONAZOLE]	–	–	95	38	95	38	285	57	38	95	38	38	475	380	380	–	–	–	–	–	MFC (Trichoderma viride [27]): 570 ×10⁻² mM; MIC [30]: 380 ×10⁻² mM; MFC (Aspergillus ochraceus [32]): 95 ×10⁻² mM
CN[C@@H]1[C@H](O[C@H]2[C@H](O[C@H]3[C@H](O)[C@@H](O)[C@H](N=C(N)N)[C@@H](O)[C@@H]3N=C(N)N)O[C@@H](C)[C@]2(O)C=O)O[C@@H](CO)[C@H](O)[C@H]1O [STREPTOMYCIN]	43 (≈ 25 µg/mL)	172 (≈ 100 µg/mL)	–	–	–	–	–	–	–	–	–	–	–	–	–	86 (≈ 50 µg/mL)	258 (≈ 150 µg/mL)	344 (≈ 200 µg/mL)	270 (≈ 157 µg/mL)	86 (≈ 50 µg/mL)	MIC (Pseudomonas aeruginosa [21]): 172 µM (≈ 100 µg/mL); MIC (Bacillus cereus [22]): 43 µM (≈ 25 µg/mL); MIC (Escherichia coli [23]): 270 µM (≈ 157 µg/mL); MBC (Pseudomonas aeruginosa [24]): 344 µM (≈ 200 µg/mL); MBC (Escherichia coli [25]): 344 µM (≈ 200 µg/mL); MIC (Micrococcus flavus [26]): 86 µM (≈ 50 µg/mL); MBC (Staphylococcus aureus [28]): 344 µM (≈ 200 µg/mL); MIC (Staphylococcus aureus [29]): 172 µM (≈ 100 µg/mL); MBC (Listeria monocytogenes [31]): 516 µM (≈ 300 µg/mL)
